Data set [1] has as its system Salmonella enterica subsp. enterica serovar Typhimurium. Briefly: Inhibition of SPI-1 T3SS in Salmonella typhimurium assessed as reduction in SPI-1 T3SS substrates by measuring SopB protein level at 5 to 100 uM after 4 hrs by Coomassie staining based SDS-PAGE method. In short, it runs like this: (§1)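 Overnight S. Typhimurium cultures were diluted 1:30 into LB (10 g/L NaCl) and grown 4 h with or without compound. Culture supernatant (1 mL) was precipitated overnight at 4 °C with TCA (10% final). Pellets were spun at 14,000 rpm for 30 min, acetone-washed, and dried. Proteins were resolved on 4–20% SDS-PAGE, Coomassie-stained, and imaged.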

Data set [2] has the same test system. Briefly: Inhibition of SPI-1 T3SS in Salmonella typhimurium assessed as reduction in SPI-1 T3SS substrates by measuring FliC protein level at 5 to 100 uM after 4 hrs by Coomassie staining based SDS-PAGE method. In short, it runs like this: as §1
The test system is the same in data set [3]. Briefly: Inhibition of SPI-1 T3SS in Salmonella typhimurium assessed as reduction in SPI-1 T3SS substrates by measuring FliD protein level at 5 to 100 uM after 4 hrs by Coomassie staining based SDS-PAGE method. The gist of the method: as §1
Data set [4] has the same test system. Briefly: Inhibition of SPI-1 T3SS in Salmonella typhimurium assessed as reduction in SPI-1 T3SS substrates by measuring SipB protein level at 5 to 100 uM after 4 hrs by Coomassie staining based SDS-PAGE method. The gist of the method: as §1
The test system is the same in data set [5]. Briefly: Inhibition of SPI-1 T3SS in Salmonella typhimurium assessed as reduction in SPI-1 T3SS substrates by measuring SipA protein level at 5 to 100 uM after 4 hrs by Coomassie staining based SDS-PAGE method. In short, it runs like this: as §1
The test system is the same in data set [6]. Briefly: Inhibition of SPI-1 T3SS in Salmonella typhimurium assessed as reduction in SPI-1 T3SS substrates by measuring SipC protein level at 5 to 100 uM after 4 hrs by Coomassie staining based SDS-PAGE method. In short, it runs like this: as §1
The test system is the same in data set [7]. Briefly: Inhibition of SPI-1 T3SS in Salmonella typhimurium assessed as reduction in SPI-1 T3SS substrates by measuring SopB protein level at 100 uM after 4 hrs by Coomassie staining based SDS-PAGE method. In short, it runs like this:
as §1

The test system is the same in data set [8]. Briefly: Inhibition of SPI-1 T3SS in Salmonella typhimurium assessed as reduction in SPI-1 T3SS substrates by measuring SipA protein level at 100 uM after 4 hrs by Coomassie staining based SDS-PAGE method. In short, it runs like this: as §1
For data set [9] the test system is unchanged. Briefly: Inhibition of SPI-1 T3SS in Salmonella typhimurium assessed as reduction in SPI-1 T3SS substrates by measuring SipC protein level at 100 uM after 4 hrs by Coomassie staining based SDS-PAGE method. In short, it runs like this: as §1
Data set [10] shares this test system. Briefly: Inhibition of SPI-1 T3SS in Salmonella typhimurium assessed as reduction in SPI-1 T3SS substrates by measuring SipB protein level at 100 uM after 4 hrs by Coomassie staining based SDS-PAGE method. In short, it runs like this: as §1
The test system is the same in data set [11]. Briefly: Inhibition of SPI-1 T3SS in Salmonella typhimurium assessed as reduction in SPI-1 T3SS substrates by measuring FliC protein level at 100 uM after 4 hrs by Coomassie staining based SDS-PAGE method. The gist of the method: as §1
Data set [12] has the same test system. Briefly: Inhibition of SPI-1 T3SS in Salmonella typhimurium assessed as reduction in SPI-1 T3SS substrates by measuring FliD protein level at 100 uM after 4 hrs by Coomassie staining based SDS-PAGE method. In short, it runs like this: as §1
Data set [13] has as its system Salmonella typhimurium. Briefly: Effect on SopE2-CPG2-HA fusion protein expression expressed in Salmonella typhimurium at 0.39 to 100 uM after 4 hrs by Western blot method. In kind it is ADME. The following applies: salmonella enterica subsp. enterica serovar typhimurium. In short, it runs like this: (§2)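 SopE2-CPG2-HA reporter strain grown overnight at 37 °C in LB (10 g/L NaCl) with 50 μg/mL ampicillin, diluted 1:30, then grown 4 h with compound or DMSO/H2O control (<1% of volume). Bacterial lysates were examined for reporter level.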
(A western blot detects proteins with antibodies after separation by electrophoresis.)

The test system of data set [14] is HeLa. Briefly: Inhibition of SPI-1 T3SS in Salmonella typhimurium infected in human HeLa cells assessed as reduction in bacterial invasion at 100 uM after 30 mins by immunofluorescence analysis. The following applies: Salmonella enterica subsp. enterica serovar Typhimurium. In kind it is cell-based. The gist of the method: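 HeLa cells on glass coverslips were infected and stained as for the flow protocol (MOI 10, 30 min, gentamicin chase, anti-Salmonella serum/AlexaFluor 488), with nuclei counterstained by TOPRO-3. Extracellular bacteria were imaged without permeabilisation or gentamicin.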

Data set [15] deals with HeLa. Briefly: Inhibition of SPI-1 T3SS in Salmonella typhimurium infected in human HeLa cells assessed as reduction in bacterial invasion at 100 uM after 30 mins by flow cytometry. It is filed as cell-based. The note with it: Salmonella enterica subsp. enterica serovar Typhimurium. In short, it runs like this: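 Strain IR715 was pre-grown 4 h in LB (1/33 dilution) with compound or DMSO, then added to HeLa cells (DMEM/10% FBS) at MOI 10 with compound. Plates were spun 5 min at 1000×g, infected 30 min at 37 °C, then given gentamicin 100 ug/mL for 30 min. Cells were fixed, saponin-permeabilised, stained with anti-Salmonella serum plus AlexaFluor 488 secondary, and 30,000 cells counted. Values normalised to DMSO; triplicate.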
A general note: A flow cytometer gives signals particle by particle.

For data set [16], the system named is Salmonella typhimurium. Briefly: Effect on growth of Salmonella typhimurium at 100 uM. The following applies: salmonella enterica subsp. enterica serovar typhimurium.
Data set [17] is described as follows: Inhibition of SPI-1 T3SS in Salmonella typhimurium expressing SopE2-CPG2-HA fusion protein assessed as reduction in type 3 protein secretion using Glu-CyFur as substrate after 4 hrs by fluorescence assay. Details: species or system Salmonella enterica subsp. enterica serovar Typhimurium. The gist of the method:
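Reporter strain was grown 4 h at 37 °C with compound after a 1:30 dilution, and OD600 was checked. Culture supernatant was mixed with 50 mM Tris, 0.1 mM ZnCl2, pH 7.4, 0.1% Brij-97 and 10 μM Glu-CyFur. Fluorescence (ex 563/em 610 nm) was read kinetically for 2 h. Inhibition came from the rate versus DMSO/H2O control, and IC50 from an exponential decay fit.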

Data set [18] has as its system Salmonella typhimurium. Briefly: Effect on SopE2-CPG2-HA fusion protein expression expressed in Salmonella typhimurium using Glu-CyFur as substrate at 0.39 to 100 uM after 4 hrs by fluorescence assay. In kind it is ADME. The note with it: salmonella enterica subsp. enterica serovar typhimurium. In short, it runs like this: as §2

This note sets out measurements from ChEMBL document CHEMBL4020703, “Epigallocatechin-3-gallate inhibits bacterial virulence and invasion of host cells” (Bioorg Med Chem, 2017).

Calls of active or inactive are those of the source. No cut-off for these calls is given here.

In the case of `O=C(N/N=C/c1cc(Br)cc(Br)c1O)c1ccc([N+](=O)[O-])cc1`, the inhibition result in data set [1], in [2], in data set [3], in data set [4], in data set [5] and in data set [6] was “Active” throughout.
Take `O=c1cc(-c2ccccc2)oc2cc(O)c(O)c(O)c12`: the inhibition entry in data set [1], in data set [2], in data set [3], in data set [4], in data set [5] and in [6] was “Active” throughout.
In the case of `O=c1cc(-c2ccccc2)oc2cc(O)cc(O)c12`, the inhibition result in [7], in data set [8], in data set [9], in data set [10], in [11] and in [12] was “inactive” throughout.
Take `O=C(O[C@@H]1Cc2c(O)cc(O)cc2O[C@@H]1c1ccc(O)c(O)c1)c1cc(O)c(O)c(O)c1`: the inhibition result in data set [1], in data set [4], in [5] and in data set [6] was “Dose-dependent effect” in each case. Also, the inhibition result in [2] and in data set [3] was “Active” in each case.
What is called IC50 is the concentration that gives 50% inhibition. With `O=C(O[C@@H]1Cc2c(O)cc(O)cc2O[C@@H]1c1cc(O)c(O)c(O)c1)c1cc(O)c(O)c(O)c1` [EPIGALOCATECHIN GALLATE], the Activity result in data set [13], in [16] and in [18] was “Non-Toxic” in each case. The inhibition result in data set [1], in data set [4], in data set [5] and in data set [6] was “Dose-dependent effect” each time. Besides, the inhibition entry in data set [2], in [3], in data set [14] and in [15] was “Active” throughout. Also, the half-inhibitory concentration (IC50) in data set [17] is 2.15 µM.
